Experiments:
[1] = biological target: Protein-tyrosine kinase 6 (Homo sapiens) (UniProt Q13882); experiment: Inhibition of BRK (unknown origin) using [gamma-33P]ATP assessed as residual activity at 3 uM
Outline: (§1)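 Radiometric profiling across 288 kinases (261 wild-type, 27 mutant), run as an outsourced service. Inhibition read out as [gamma-33P]ATP incorporation into substrate.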

[2] = biological target: Serine/threonine-protein kinase Nek2 (Homo sapiens) (UniProt P51955); experiment: Inhibition of NEK2 (unknown origin) using [gamma-33P]ATP assessed as residual activity at 3 uM
[3] = biological target: Protein kinase C zeta type (Homo sapiens) (UniProt Q05513); experiment: Inhibition of PKCzeta (unknown origin) using [gamma-33P]ATP assessed as residual activity at 3 uM
[4] = biological target: Cyclin-dependent kinase 1/cyclin B1 (Homo sapiens) (UniProt P06493+P14635); experiment: Inhibition of CDK1/cyclinB (unknown origin) using [gamma-33P]ATP assessed as residual activity at 3 uM; type: protein-complex assay; outline: as §1
[5] = biological target: Serine/threonine-protein kinase 3 (Homo sapiens) (UniProt Q13188); experiment: Inhibition of MST2 (unknown origin) using [gamma-33P]ATP assessed as residual activity at 3 uM
[6] = biological target: Dual specificity tyrosine-phosphorylation-regulated kinase 1B (Homo sapiens) (UniProt Q9Y463); experiment: Inhibition of DYRK1B (unknown origin) using [gamma-33P]ATP assessed as residual activity at 3 uM
Outline: (§2)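 Reaction Biology HotSpot radiometric profiling panel of 288 kinases (261 wild-type, 27 mutant). Kinase activity was read out by incorporation of [γ-33P]ATP.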

[7] = biological target: MAP kinase-activated protein kinase 2 (Homo sapiens) (UniProt P49137); experiment: Inhibition of MAPKAPK2 (unknown origin) using [gamma-33P]ATP assessed as residual activity at 3 uM
Outline: (§3)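 Radiometric kinase profiling service covering 288 kinases (261 wild-type, 27 mutant). Inhibition was read as incorporation from [γ-³³P]ATP.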

[8] = biological target: Discoidin domain-containing receptor 2 (Homo sapiens) (UniProt Q16832); experiment: Inhibition of DDR2 (unknown origin) using [gamma-33P]ATP assessed as residual activity at 3 uM; outline: as §2
[9] = biological target: Myosin light chain kinase 2, skeletal/cardiac muscle (Homo sapiens) (UniProt Q9H1R3); experiment: Inhibition of MLCK2 (unknown origin) using [gamma-33P]ATP assessed as residual activity at 3 uM
Outline: (§4)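 Contract radiometric panel screen of 288 kinases (261 wild-type, 27 mutant). Inhibition was read by [gamma-33P]ATP radioactivity incorporation.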

[10] = biological target: Serine/threonine-protein kinase Nek4 (Homo sapiens) (UniProt P51957); experiment: Inhibition of NEK4 (unknown origin) using [gamma-33P]ATP assessed as residual activity at 3 uM
[11] = biological target: Serine/threonine-protein kinase PLK3 (Homo sapiens) (UniProt Q9H4B4); experiment: Inhibition of PLK3 (unknown origin) using [gamma-33P]ATP assessed as residual activity at 3 uM
Sequence of Serine/threonine-protein kinase PLK3 (Homo sapiens) (Q9H4B4 whole entry, looked up): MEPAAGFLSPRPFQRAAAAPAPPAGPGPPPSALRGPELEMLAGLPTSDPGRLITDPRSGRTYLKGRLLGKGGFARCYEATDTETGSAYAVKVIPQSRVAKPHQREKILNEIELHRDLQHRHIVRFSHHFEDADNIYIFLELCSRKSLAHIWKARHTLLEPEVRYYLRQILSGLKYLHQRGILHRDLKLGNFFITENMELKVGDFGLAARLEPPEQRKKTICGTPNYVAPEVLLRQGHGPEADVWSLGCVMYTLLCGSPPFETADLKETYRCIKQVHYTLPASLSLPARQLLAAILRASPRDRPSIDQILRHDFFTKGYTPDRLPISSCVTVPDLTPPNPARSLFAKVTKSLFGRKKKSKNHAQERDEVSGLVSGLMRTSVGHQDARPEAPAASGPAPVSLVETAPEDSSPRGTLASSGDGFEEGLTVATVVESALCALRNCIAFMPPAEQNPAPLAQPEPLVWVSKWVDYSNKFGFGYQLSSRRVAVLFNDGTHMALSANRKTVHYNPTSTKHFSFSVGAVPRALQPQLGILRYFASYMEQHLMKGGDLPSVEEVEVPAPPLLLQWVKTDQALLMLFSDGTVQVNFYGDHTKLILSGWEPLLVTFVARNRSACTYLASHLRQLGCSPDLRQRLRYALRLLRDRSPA

[12] = biological target: Serine/threonine-protein kinase Chk1 (Homo sapiens) (UniProt O14757); experiment: Inhibition of CHK1 (unknown origin) using [gamma-33P]ATP assessed as residual activity at 3 uM; outline: as §1
[13] = biological target: Myosin light chain kinase, smooth muscle (Homo sapiens, UniProt Q15746); experiment: Inhibition of MLCK (unknown origin) using [gamma-33P]ATP assessed as residual activity at 3 uM; outline: as §4
[14] = biological target: Testis-specific serine/threonine-protein kinase 2 (Homo sapiens) (UniProt Q96PF2); experiment: Inhibition of TSSK2 (unknown origin) using [gamma-33P]ATP assessed as residual activity at 3 uM
[15] = biological target: MAP/microtubule affinity-regulating kinase 3 (Homo sapiens) (UniProt P27448); experiment: Inhibition of MARK3 (unknown origin) using [gamma-33P]ATP assessed as residual activity at 3 uM; outline: as §4
[16] = biological target: SRSF protein kinase 1 (Homo sapiens) (UniProt Q96SB4); experiment: Inhibition of SRPK1 (unknown origin) using [gamma-33P]ATP assessed as residual activity at 3 uM
Sequence of SRSF protein kinase 1 (Homo sapiens) (Q96SB4 whole entry, canonical isoform): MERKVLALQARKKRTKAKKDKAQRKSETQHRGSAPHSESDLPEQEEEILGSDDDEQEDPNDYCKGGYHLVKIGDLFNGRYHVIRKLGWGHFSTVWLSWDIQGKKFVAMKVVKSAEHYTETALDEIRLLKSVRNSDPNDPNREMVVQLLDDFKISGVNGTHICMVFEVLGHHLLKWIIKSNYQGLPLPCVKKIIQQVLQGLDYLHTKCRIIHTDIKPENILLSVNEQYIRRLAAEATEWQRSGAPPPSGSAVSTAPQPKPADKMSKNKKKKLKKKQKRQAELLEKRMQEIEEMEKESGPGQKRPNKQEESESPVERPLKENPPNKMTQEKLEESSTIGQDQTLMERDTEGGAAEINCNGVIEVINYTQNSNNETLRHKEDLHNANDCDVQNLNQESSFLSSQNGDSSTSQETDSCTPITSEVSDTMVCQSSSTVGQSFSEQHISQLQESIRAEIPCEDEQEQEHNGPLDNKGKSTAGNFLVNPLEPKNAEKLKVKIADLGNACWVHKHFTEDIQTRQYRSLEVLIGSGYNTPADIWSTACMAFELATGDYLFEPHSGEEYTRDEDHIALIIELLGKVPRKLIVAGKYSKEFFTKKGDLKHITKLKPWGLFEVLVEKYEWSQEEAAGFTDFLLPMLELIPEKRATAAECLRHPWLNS

[17] = biological target: Phosphorylase b kinase gamma catalytic chain, liver/testis isoform (Homo sapiens) (UniProt P15735); experiment: Inhibition of PHKg2 (unknown origin) using [gamma-33P]ATP assessed as residual activity at 3 uM
Sequence of Phosphorylase b kinase gamma catalytic chain, liver/testis isoform (Homo sapiens) (P15735 whole entry, canonical isoform): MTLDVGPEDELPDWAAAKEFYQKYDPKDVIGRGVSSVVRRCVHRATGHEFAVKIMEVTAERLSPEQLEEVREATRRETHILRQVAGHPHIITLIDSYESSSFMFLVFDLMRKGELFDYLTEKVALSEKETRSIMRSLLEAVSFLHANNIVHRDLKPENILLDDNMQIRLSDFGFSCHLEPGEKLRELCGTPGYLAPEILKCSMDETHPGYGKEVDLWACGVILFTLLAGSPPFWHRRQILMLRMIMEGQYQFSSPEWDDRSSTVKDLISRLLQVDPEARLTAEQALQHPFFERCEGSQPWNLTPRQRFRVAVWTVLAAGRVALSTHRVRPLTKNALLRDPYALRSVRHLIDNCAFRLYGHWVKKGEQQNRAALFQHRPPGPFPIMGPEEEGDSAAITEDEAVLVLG

[18] = biological target: Platelet-derived growth factor receptor beta (Homo sapiens) (UniProt P09619); experiment: Inhibition of PDGFRb (unknown origin) using [gamma-33P]ATP assessed as residual activity at 3 uM
[19] = biological target: Receptor tyrosine-protein kinase erbB-4 (Homo sapiens) (UniProt Q15303); experiment: Inhibition of ErbB4 (unknown origin) using [gamma-33P]ATP assessed as residual activity at 3 uM; outline: as §2
Sequence of Receptor tyrosine-protein kinase erbB-4 (Homo sapiens) (Q15303 whole entry): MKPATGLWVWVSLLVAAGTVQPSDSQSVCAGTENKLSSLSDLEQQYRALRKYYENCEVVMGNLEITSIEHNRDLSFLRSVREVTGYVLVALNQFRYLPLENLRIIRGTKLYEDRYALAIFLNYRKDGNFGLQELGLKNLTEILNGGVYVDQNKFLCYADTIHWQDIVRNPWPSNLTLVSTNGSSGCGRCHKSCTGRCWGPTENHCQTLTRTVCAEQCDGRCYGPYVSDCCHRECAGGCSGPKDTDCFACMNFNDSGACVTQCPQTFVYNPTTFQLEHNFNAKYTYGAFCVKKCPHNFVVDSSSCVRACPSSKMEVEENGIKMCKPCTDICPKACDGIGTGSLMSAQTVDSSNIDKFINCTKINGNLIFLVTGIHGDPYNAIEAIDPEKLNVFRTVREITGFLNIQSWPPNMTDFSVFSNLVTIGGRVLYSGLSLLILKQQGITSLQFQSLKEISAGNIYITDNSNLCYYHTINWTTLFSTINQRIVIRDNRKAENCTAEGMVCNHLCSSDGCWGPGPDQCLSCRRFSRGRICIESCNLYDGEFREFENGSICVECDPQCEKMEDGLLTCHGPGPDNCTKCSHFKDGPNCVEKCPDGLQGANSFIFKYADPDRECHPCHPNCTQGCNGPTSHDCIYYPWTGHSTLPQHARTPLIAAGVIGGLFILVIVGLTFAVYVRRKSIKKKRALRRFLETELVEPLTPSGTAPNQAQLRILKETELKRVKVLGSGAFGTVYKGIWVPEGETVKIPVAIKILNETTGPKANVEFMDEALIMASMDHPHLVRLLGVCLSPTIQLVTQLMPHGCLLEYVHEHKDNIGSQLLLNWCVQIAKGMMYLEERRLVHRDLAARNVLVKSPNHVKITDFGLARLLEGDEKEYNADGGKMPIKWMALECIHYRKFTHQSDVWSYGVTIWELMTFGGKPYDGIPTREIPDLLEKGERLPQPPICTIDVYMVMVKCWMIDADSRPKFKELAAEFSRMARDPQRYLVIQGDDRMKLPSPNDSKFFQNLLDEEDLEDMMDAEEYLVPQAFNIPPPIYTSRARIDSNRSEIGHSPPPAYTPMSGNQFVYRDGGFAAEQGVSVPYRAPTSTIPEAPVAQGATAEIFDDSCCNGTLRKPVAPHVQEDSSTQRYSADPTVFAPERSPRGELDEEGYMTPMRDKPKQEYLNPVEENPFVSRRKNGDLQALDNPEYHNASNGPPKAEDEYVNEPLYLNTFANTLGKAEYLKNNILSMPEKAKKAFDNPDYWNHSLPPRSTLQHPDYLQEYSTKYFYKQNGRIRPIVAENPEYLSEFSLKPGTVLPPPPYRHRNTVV

[20] = biological target: Serine/threonine-protein kinase WNK2 (Homo sapiens) (UniProt Q9Y3S1); experiment: Inhibition of WNK2 (unknown origin) using [gamma-33P]ATP assessed as residual activity at 3 uM
[21] = biological target: MAP kinase-activated protein kinase 5 (Homo sapiens) (UniProt Q8IW41); experiment: Inhibition of MAPKAPK5 (unknown origin) using [gamma-33P]ATP assessed as residual activity at 3 uM; outline: as §3
[22] = biological target: Vascular endothelial growth factor receptor 2 (Homo sapiens) (UniProt P35968); experiment: Inhibition of KDR (unknown origin) using [gamma-33P]ATP assessed as residual activity at 3 uM; outline: as §3
[23] = biological target: ALK tyrosine kinase receptor (Homo sapiens) (UniProt Q9UM73); experiment: Inhibition of ALK (unknown origin) using [gamma-33P]ATP assessed as residual activity at 3 uM; outline: as §1
[24] = biological target: Homeodomain-interacting protein kinase 1 (Homo sapiens) (UniProt Q86Z02); experiment: Inhibition of HIPK1 (unknown origin) using [gamma-33P]ATP assessed as residual activity at 3 uM; outline: as §3
[25] = biological target: Angiopoietin-1 receptor (Homo sapiens) (UniProt Q02763); experiment: Inhibition of TIE2 (unknown origin) using [gamma-33P]ATP assessed as residual activity at 3 uM
[26] = biological target: Dual specificity tyrosine-phosphorylation-regulated kinase 3 (Homo sapiens) (UniProt O43781); experiment: Inhibition of DYRK3 (unknown origin) using [gamma-33P]ATP assessed as residual activity at 3 uM; outline: as §2
Sequence of Dual specificity tyrosine-phosphorylation-regulated kinase 3 (Homo sapiens) (O43781 whole entry): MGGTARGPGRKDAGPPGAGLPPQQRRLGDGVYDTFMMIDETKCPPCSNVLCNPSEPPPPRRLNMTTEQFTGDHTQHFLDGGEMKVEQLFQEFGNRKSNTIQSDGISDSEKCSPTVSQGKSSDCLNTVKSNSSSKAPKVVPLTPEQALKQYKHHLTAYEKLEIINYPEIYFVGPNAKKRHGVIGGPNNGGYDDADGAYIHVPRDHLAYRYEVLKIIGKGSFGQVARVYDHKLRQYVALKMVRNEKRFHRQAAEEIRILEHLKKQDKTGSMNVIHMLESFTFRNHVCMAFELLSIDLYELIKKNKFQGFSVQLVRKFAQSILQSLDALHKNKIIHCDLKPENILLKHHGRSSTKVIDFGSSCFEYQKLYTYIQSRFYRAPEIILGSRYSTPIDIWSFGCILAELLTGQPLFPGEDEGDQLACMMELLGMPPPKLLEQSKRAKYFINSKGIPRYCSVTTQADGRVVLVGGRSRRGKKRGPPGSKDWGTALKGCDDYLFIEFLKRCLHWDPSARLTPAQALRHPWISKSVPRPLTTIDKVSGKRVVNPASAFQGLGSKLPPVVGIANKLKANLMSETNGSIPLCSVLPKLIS

[27] = biological target: Serine/threonine-protein kinase STK11 (Homo sapiens) (UniProt Q15831); experiment: Inhibition of LKB1 (unknown origin) using [gamma-33P]ATP assessed as residual activity at 3 uM; outline: as §3
[28] = biological target: Serine/threonine-protein kinase Chk2 (Homo sapiens, UniProt O96017); experiment: Inhibition of CHK2 (unknown origin) using [gamma-33P]ATP assessed as residual activity at 3 uM
[29] = biological target: Tyrosine-protein kinase JAK1 (Homo sapiens) (UniProt P23458); experiment: Inhibition of JAK1 (unknown origin) using [gamma-33P]ATP assessed as residual activity at 3 uM; outline: as §3
[30] = biological target: Ribosomal protein S6 kinase alpha-6 (Homo sapiens) (UniProt Q9UK32); experiment: Inhibition of RSK4 (unknown origin) using [gamma-33P]ATP assessed as residual activity at 3 uM
[31] = biological target: Inhibitor of nuclear factor kappa-B kinase subunit beta (Homo sapiens) (UniProt O14920); experiment: Inhibition of IKKb (unknown origin) using [gamma-33P]ATP assessed as residual activity at 3 uM; outline: as §3
Sequence of Inhibitor of nuclear factor kappa-B kinase subunit beta (Homo sapiens) (O14920 whole entry): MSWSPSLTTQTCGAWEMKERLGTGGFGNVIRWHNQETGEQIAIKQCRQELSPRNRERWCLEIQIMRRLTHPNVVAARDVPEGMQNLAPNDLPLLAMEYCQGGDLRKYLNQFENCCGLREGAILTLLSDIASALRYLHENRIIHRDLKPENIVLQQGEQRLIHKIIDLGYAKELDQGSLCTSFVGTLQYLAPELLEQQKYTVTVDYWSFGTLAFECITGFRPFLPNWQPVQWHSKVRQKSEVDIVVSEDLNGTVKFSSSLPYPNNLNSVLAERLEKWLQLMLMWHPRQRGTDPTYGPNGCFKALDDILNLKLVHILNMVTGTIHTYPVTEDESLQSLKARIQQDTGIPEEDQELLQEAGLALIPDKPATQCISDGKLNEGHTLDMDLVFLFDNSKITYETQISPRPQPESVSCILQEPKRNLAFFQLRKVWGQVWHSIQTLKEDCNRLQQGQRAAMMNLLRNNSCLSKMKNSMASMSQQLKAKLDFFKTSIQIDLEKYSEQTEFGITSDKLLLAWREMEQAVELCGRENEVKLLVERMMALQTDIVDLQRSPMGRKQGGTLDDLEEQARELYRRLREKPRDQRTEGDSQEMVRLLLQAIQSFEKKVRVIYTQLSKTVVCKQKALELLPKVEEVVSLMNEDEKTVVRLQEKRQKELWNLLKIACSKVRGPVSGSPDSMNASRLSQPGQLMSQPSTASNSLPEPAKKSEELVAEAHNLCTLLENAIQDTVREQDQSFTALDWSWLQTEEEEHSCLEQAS

Sequence of Protein-tyrosine kinase 6 (Homo sapiens) (Q13882 whole entry, looked up): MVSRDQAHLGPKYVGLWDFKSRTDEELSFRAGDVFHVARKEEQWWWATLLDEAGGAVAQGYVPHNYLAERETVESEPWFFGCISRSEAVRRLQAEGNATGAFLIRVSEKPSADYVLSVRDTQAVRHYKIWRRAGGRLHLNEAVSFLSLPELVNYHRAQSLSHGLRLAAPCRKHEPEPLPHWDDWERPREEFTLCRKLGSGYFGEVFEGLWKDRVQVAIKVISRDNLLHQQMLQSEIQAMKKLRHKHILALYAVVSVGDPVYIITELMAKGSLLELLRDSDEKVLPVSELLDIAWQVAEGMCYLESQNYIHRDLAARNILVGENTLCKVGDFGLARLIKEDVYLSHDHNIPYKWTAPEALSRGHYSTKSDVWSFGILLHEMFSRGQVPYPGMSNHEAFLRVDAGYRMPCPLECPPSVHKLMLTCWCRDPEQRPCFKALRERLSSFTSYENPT

Activity [1]: 73%
Activity [2]: 96%
Activity [3]: 98%
Activity [4]: 83%
Activity [5]: 78%
Activity [6]: 98%
Activity [7]: 97%
Activity [8]: 96%
Activity [9]: 96%
Activity [10]: 90%
Activity [11]: 105%
Activity [12]: 81%
Activity [13]: 45%
Activity [14]: 87%
Activity [15]: 96%
Activity [16]: 90%
Activity [17]: 85%
Activity [18]: 81%
Activity [19]: 90%
Activity [20]: 97%
Activity [21]: 87%
Activity [22]: 86%
Activity [23]: 88%
Activity [24]: 104%
Activity [25]: 91%
Activity [26]: 100%
Activity [27]: 98%
Activity [28]: 50%
Activity [29]: 81%
Activity [30]: 101%
Activity [31]: 102%
SMILES: CCc1ccc(-c2ccc3c(c2)-c2[nH]ncc2S(=O)(=O)N3C)cc1

Source: ChEMBL document CHEMBL2346629, “Discovery and characterization of novel allosteric FAK inhibitors” (Eur J Med Chem, 2013)
